Activity and inhibition data for 15 compounds are collected here from ChEMBL document CHEMBL1800053, “Concise synthesis and antiangiogenic activity of artemisinin-glycolipid hybrids on chorioallantoic membranes” (Bioorg Med Chem Lett, 2010).

One may read the inhibition as the change of the read-out against control, counted positive when it falls.

Data set [1] is described as follows: Embryotoxicity in fertilized chicken embryo at 2.5 nmol/egg. It is filed as toxicity, Gallus gallus.
The species entered for data set [2] is Gallus gallus. Briefly: Antiangiogenesis activity against fertilized chicken egg chorioallantoic membrane assessed as inhibition of neovascularization at 2.5 nmol/egg by CAM vessel development assay relative to control. Format: functional, tissue-based. Put shortly:
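Fertilized chicken eggs incubated at 37 °C, 80–90% relative humidity. Day 3: window opened after removing 2 ml albumin. Day 5: sample loaded on a quarter-size coverslip placed on the CAM of each embryo, 2.5 nmol/egg. Scored as positive eggs out of 10 tested, graded inhibition effect, and % inhibition of vessel development relative to control.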

The structures appear in SMILES notation.

In the case of `C[C@H]1[C@@H](OC(=O)CCCC[C@H](C)O[C@@H]2O[C@@H](C)[C@H](OC(=O)c3ccccc3)C[C@H]2OC(=O)c2ccccc2)O[C@@H]2O[C@@]3(C)CC[C@H]4[C@H](C)CC[C@@H]1[C@@]24OO3`, in data set [1], the Activity entry is “Toxic”. Further, in data set [2], the inhibition worked out at 10%.

In the case of `C[C@H]1[C@@H](CCOC(=O)CCCC[C@H](C)O[C@@H]2O[C@@H](C)[C@H](O)C[C@H]2O)O[C@@H]2O[C@@]3(C)CC[C@H]4[C@H](C)CC[C@@H]1[C@@]24OO3`, in data set [1], the Activity result is “Toxic”. Also, the inhibition in data set [2] is 60%.

Turning to `C[C@H]1[C@@H](CC(=O)O[C@@H]2C[C@@H](O)[C@H](C)O[C@H]2O[C@H](C)CCCCCO)O[C@@H]2O[C@@]3(C)CC[C@H]4[C@H](C)CC[C@@H]1[C@@]24OO3`, the Activity result in data set [1] is reported as “Non-toxic”. The inhibition in data set [2] was found to be 50%.

`C[C@H]1[C@@H](OC(=O)CCCC[C@H](C)O[C@@H]2O[C@@H](C)[C@H](O)C[C@H]2O)O[C@@H]2O[C@@]3(C)CC[C@H]4[C@H](C)CC[C@@H]1[C@@]24OO3`: the Activity result in data set [1] was “Toxic”. Moreover, the inhibition in data set [2] is 50%.

Consider `C[C@H]1[C@@H](CCCOC(=O)CCCC[C@H](C)O[C@@H]2O[C@@H](C)[C@H](O)C[C@H]2O)O[C@@H]2O[C@@]3(C)CC[C@H]4[C@H](C)CC[C@@H]1[C@@]24OO3`, for which, in data set [1], the Activity entry is given as “Toxic”. For the same compound, the inhibition in data set [2] came out at 60%.

Regarding `C[C@H](CCCCC(=O)O)O[C@@H]1O[C@@H](C)[C@H](O)C[C@H]1O` [DAUMONE], in data set [1], the Activity entry is “Non-toxic”. The inhibition in data set [2] came out at 70%.

Turning to `CO[C@@H]1[C@H](OC(=O)/C=C/C=C/C=C/C=C/C(=O)O)CC[C@]2(CO2)[C@H]1[C@@]1(C)O[C@@H]1CC=C(C)C` [FUMAGILLIN], the Activity result in data set [1] is given as “Toxic”. Besides, the inhibition in data set [2] was determined as 40%.

Turning to `C[C@H]1[C@@H](CCOC(=O)CCCC[C@H](C)O[C@@H]2O[C@@H](C)[C@H](OC(=O)c3ccccc3)C[C@H]2OC(=O)c2ccccc2)O[C@@H]2O[C@@]3(C)CC[C@H]4[C@H](C)CC[C@@H]1[C@@]24OO3`, the Activity result in data set [1] is on record as “Toxic”. Besides, the inhibition in data set [2] came out at 60%.

Take `C=CCCCC[C@@H](C)O[C@@H]1O[C@@H](C)[C@H](O)C[C@H]1OC(=O)C[C@H]1O[C@@H]2O[C@@]3(C)CC[C@H]4[C@H](C)CC[C@@H]([C@H]1C)[C@@]24OO3`: in data set [1], the Activity was 50%. Besides, in data set [2], the inhibition was determined as 50%.

As to `C[C@H]1[C@@H](CCCOC(=O)CCCC[C@H](C)O[C@@H]2O[C@@H](C)[C@H](OC(=O)c3ccccc3)C[C@H]2OC(=O)c2ccccc2)O[C@@H]2O[C@@]3(C)CC[C@H]4[C@H](C)CC[C@@H]1[C@@]24OO3`, in data set [1], the Activity entry is “Non-toxic”. For the same compound, the inhibition in data set [2] turned out to be 80%.

On to `O=C1CC[C@H](N2C(=O)c3ccccc3C2=O)C(=O)N1`, for which the Activity entry in data set [1] is “Toxic”. In addition, the inhibition in data set [2] is 40%.

Turning to `C[C@H]1[C@@H](CC(=O)OCCCCC[C@@H](C)O[C@@H]2O[C@@H](C)[C@H](O)C[C@H]2O)O[C@@H]2O[C@@]3(C)CC[C@H]4[C@H](C)CC[C@@H]1[C@@]24OO3`, the Activity entry in data set [1] is reported as “Non-toxic”. In addition, the inhibition in data set [2] is 100%.

In the case of `C=CCCCC[C@@H](C)O[C@@H]1O[C@@H](C)[C@H](OC(=O)C[C@H]2O[C@@H]3O[C@@]4(C)CC[C@H]5[C@H](C)CC[C@@H]([C@H]2C)[C@@]35OO4)C[C@H]1O`, the Activity entry in data set [1] is on record as “Toxic”. Moreover, the inhibition in data set [2] came to 70%.

As for `C[C@@H]1CC[C@H]2[C@@H](C)C(=O)O[C@@H]3O[C@@]4(C)CC[C@@H]1[C@]32OO4` [ARTEMISININ], the Activity entry in data set [1] is “Non-toxic”. Further, the inhibition in data set [2] was 30%.

`C[C@H]1[C@@H](CC(=O)OCCCCC[C@@H](C)O[C@@H]2O[C@@H](C)[C@H](OCc3ccccc3)C[C@H]2OCc2ccccc2)O[C@@H]2O[C@@]3(C)CC[C@H]4[C@H](C)CC[C@@H]1[C@@]24OO3`: the Activity result in data set [1] is listed as “Toxic”. The inhibition in data set [2] was 50%.
